Data as given in ChEMBL document CHEMBL5674890, “Selective inhibition of CBP/p300 HAT by A-485 results in suppression of lipogenesis and hepatic gluconeogenesis” (Cell Death Dis, 2020).
The source made the active and inactive calls. The calls are words filed in the database; no cut-off is given here.

Key:
Mus musculus [1] = assay: Anti-obesity activity in 16 hrs fasted C57BL/6 mouse supplemented with normal chow diet assessed as decrease in blood glucose level at 20 mg/kg/day, ip administered for 1 week measured after 15 to 30 mins by pyruvate tolerance test; assay type: functional, organism-based; conditions: time 1.0 weeks
In short: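 Normal-chow male C57BL/6 mice (8 weeks old) dosed ip at 20 mg·kg−1·day−1 for 7 days. Pyruvate tolerance test: 16 h fast, then pyruvate 2 g/kg body weight ip, blood glucose followed over time. Mean ± SEM, n = 5–9.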

Adipocyte [2] = assay: Inhibition of lipogenesis in mouse adipocytes isolated stromal vascular cells assessed as decrease in FAS protein expression measured after 24 hrs by western blot analysis; assay type: functional, cell-based
Adipocyte [3] = assay: Inhibition of lipogenesis in mouse adipocytes isolated stromal vascular cells assessed as decrease in PPARgamma protein expression measured after 24 hrs by western blot analysis; assay type: functional, cell-based
Mus musculus [4] = assay: Inhibition of lipogenesis in C57BL/6 mouse supplemented with normal chow diet assessed as decrease in FASN mRNA expression at 20 mg/kg/day, ip administered for 1 week measured by RT-qPCR assay; assay type: functional, organism-based; conditions: time 1.0 weeks
In short: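 Eight-week-old male C57BL/6 mice on normal chow were given 20 mg·kg−1·day−1 ip daily for 7 days or vehicle. Epididymal WAT was collected. Lipogenic, adipogenic and fatty-acid-oxidation transcripts were quantified by Trizol extraction and SYBR Green RT-qPCR. FAS, ACC, PPARγ and C/EBPα protein were assessed by western blot. n = 5–9; mean ± SEM.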

Mus musculus [5] = assay: Anti-obesity activity in C57BL/6 mouse supplemented with normal chow diet assessed as effect on random blood glucose at 20 mg/kg/day, ip administered for 1 week; assay type: functional, organism-based; conditions: time 1.0 weeks
In short: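 8-week-old male C57BL/6 mice on normal chow, ip 20 mg·kg−1·day−1 for 7 days. Blood glucose measured randomly fed or after 6 h or 16 h fasting, as the line states. Mean ± SEM, n = 5–9.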

Mus musculus [6] = assay: Inhibition of lipogenesis in C57BL/6 mouse supplemented with high-fat diet assessed as decrease in gross size of WAT at 20 mg/kg/day, ip administered for 1 week; assay type: functional, organism-based; conditions: time 1.0 weeks
In short: (§1)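 Male C57BL/6 mice were fed high-fat diet for 14 weeks from 5 weeks of age, then injected ip with 20 mg·kg−1·day−1 for 7 days or given vehicle. Epididymal and inguinal WAT were weighed, examined by H&E, and analysed. Transcripts were measured by Trizol/SYBR Green RT-qPCR; proteins by western blot. n = 5–9; mean ± SEM.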

Mus musculus [7] = assay: Inhibition of lipogenesis in C57BL/6 mouse supplemented with high-fat diet assessed as decrease in FABP4 mRNA expression at 20 mg/kg/day, ip administered for 1 week measured measured by RT-qPCR assay; assay type: functional, organism-based; conditions: time 1.0 weeks; in short: as §1
Hepatocyte [8] = assay: Inhibition of glucogenesis in mouse primary hepatocytes stimulated with 100 uM 8-Br-cAMP assessed as decrease in PEPCK mRNA expression at 3 uM in combination with 2 mM metformin measured by RT-qPCR assay; assay type: functional, cell-based
In short: (§2)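 Primary mouse hepatocytes given 3 μM compound with 2 mM metformin in the presence of 100 μM 8-Br-cAMP. Gluconeogenic gene mRNA measured by SYBR Green RT-qPCR. Mean ± SEM, three independent experiments.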

[9] = biological target: CREB-binding protein/Histone acetyltransferase p300 (Homo sapiens) (UniProt Q09472+Q92793); assay: Inhibition of CBP/p300 in mouse primary hepatocytes stimulated with 100 uM 8-Br-cAMP assessed as decrease in FOXO1 protein expression at 3 uM in presence of 10 uM MG132; assay type: cell-based; conditions: Primary hepatocyte
In short: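 Primary mouse hepatocytes exposed to 100 μM 8-Br-cAMP, 3 μM compound, 10 μg/ml cycloheximide and 10 μM MG132. FOXO1 protein measured by western blot, band intensity quantified. Three independent experiments.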

Mus musculus [10] = assay: Inhibition of lipogenesis in C57BL/6 mouse supplemented with high-fat diet assessed as decrease in C/EBPalpha protein expression at 20 mg/kg/day, ip administered for 1 week measured measured by western blot analysis; assay type: functional, organism-based; conditions: time 1.0 weeks; in short: as §1
Adipocyte [11] = assay: Inhibition of lipogenesis in mouse adipocytes isolated stromal vascular cells assessed as decrease in ACC protein expression measured after 24 hrs by western blot analysis; assay type: functional, cell-based
Hepatocyte [12] = assay: Inhibition of glucogenesis in mouse primary hepatocytes stimulated with 100 uM 8-Br-cAMP assessed as decrease in C/EBPalpha mRNA expression at 3 uM measured after 8 hrs by RT-qPCR assay; assay type: functional, cell-based
In short: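 Primary mouse hepatocytes treated with 3 μM compound and 100 μM 8-Br-cAMP for 8 h. Trizol RNA, SYBR Green RT-qPCR of the named transcript. Mean ± SEM, three independent experiments.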

Mus musculus [13] = assay: Anti-obesity activity in 6 hrs fasted C57BL/6 mouse supplemented with normal chow diet assessed as effect on insulin sensitivity at 20 mg/kg/day, ip administered for 1 week measured by insulin tolerance test; assay type: functional, organism-based; conditions: time 1.0 weeks
In short: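 Insulin tolerance test in normal-chow male C57BL/6 mice (8 weeks), after 7 days of ip dosing at 20 mg·kg−1·day−1. 6 h fast, then insulin 0.75 UI/kg body weight ip; blood glucose followed. Mean ± SEM, n = 5–9.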

Hepatocyte [14] = assay: Inhibition of glucogenesis in mouse primary hepatocytes stimulated with 100 uM 8-Br-cAMP assessed as decrease in FBP mRNA expression at 3 uM in combination with 2 mM metformin measured by RT-qPCR assay; assay type: functional, cell-based; in short: as §2
Mus musculus [15] = assay: Anti-obesity activity in C57BL/6 mouse supplemented with normal chow diet assessed as decrease in hepatic G6Pc mRNA expression at 20 mg/kg/day, ip administered for 1 week measured a by RT-qPCR assay; assay type: functional, organism-based; conditions: time 1.0 weeks
In short: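 Liver G6Pc mRNA in 8-week-old normal-chow male C57BL/6 mice after 7 days ip at 20 mg·kg−1·day−1. Trizol RNA extraction, SYBR Green RT-qPCR. Mean ± SEM, n = 5–9.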

Chain of CREB-binding protein/Histone acetyltransferase p300 (Homo sapiens) (Q09472 whole entry, looked up): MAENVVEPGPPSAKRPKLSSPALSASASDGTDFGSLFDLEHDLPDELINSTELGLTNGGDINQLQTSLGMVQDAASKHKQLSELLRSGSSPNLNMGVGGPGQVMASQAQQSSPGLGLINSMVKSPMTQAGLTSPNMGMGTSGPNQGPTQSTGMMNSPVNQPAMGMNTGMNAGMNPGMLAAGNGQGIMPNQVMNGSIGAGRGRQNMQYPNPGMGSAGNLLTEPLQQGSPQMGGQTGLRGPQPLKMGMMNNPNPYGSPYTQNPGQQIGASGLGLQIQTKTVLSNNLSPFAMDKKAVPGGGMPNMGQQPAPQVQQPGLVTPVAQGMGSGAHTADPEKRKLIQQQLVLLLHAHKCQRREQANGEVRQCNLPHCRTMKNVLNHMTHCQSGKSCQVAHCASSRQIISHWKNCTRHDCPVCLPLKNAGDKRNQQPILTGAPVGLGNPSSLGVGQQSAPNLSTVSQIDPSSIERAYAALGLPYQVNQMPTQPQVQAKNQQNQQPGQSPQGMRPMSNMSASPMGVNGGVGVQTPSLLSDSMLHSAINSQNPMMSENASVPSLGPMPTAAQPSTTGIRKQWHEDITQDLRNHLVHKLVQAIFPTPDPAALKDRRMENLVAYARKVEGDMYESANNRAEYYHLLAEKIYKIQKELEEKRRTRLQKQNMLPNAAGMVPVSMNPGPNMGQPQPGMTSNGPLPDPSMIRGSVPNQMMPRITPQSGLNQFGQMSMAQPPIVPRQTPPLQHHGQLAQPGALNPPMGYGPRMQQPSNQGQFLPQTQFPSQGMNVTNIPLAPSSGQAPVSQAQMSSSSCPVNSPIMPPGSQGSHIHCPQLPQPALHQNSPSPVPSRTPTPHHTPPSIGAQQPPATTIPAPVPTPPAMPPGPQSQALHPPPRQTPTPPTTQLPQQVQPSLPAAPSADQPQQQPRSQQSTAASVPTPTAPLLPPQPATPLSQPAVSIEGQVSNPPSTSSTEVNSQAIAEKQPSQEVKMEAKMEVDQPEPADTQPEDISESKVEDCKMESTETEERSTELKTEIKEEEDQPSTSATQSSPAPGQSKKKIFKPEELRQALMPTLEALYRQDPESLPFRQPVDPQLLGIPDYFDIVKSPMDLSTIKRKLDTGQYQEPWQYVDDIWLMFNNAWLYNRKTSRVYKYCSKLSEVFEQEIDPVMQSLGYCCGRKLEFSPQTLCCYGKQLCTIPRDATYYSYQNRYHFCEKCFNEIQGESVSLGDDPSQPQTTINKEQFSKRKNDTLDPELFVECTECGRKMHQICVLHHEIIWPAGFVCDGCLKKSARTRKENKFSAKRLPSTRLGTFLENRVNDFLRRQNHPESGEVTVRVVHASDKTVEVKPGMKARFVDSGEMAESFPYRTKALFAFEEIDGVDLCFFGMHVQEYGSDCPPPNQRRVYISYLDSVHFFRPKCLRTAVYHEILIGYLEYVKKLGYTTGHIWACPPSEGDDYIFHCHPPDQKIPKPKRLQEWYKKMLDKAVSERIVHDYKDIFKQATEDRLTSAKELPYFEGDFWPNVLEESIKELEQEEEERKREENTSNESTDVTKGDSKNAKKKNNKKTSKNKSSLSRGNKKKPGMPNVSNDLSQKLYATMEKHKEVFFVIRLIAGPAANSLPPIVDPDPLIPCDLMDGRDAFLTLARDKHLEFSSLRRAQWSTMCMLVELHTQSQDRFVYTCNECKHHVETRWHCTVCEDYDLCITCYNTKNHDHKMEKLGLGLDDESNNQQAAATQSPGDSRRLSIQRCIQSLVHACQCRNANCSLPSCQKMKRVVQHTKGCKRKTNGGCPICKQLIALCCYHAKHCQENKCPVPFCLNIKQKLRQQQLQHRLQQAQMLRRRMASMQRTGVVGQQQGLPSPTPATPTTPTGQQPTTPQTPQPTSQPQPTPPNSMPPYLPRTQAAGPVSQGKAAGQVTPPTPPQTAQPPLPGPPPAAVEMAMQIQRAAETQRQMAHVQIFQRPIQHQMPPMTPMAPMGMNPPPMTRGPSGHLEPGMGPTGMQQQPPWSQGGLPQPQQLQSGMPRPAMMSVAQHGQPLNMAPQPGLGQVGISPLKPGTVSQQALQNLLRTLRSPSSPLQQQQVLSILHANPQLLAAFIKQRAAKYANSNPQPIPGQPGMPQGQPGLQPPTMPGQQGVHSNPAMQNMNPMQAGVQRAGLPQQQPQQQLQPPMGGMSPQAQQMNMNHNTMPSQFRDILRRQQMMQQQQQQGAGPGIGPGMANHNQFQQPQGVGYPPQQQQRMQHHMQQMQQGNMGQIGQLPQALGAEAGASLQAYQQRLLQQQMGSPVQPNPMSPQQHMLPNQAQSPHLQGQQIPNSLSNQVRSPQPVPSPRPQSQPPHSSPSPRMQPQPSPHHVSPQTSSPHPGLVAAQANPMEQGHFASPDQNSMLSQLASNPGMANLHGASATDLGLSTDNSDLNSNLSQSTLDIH
Chain of CREB-binding protein/Histone acetyltransferase p300 (Homo sapiens) (Q92793 whole entry, looked up): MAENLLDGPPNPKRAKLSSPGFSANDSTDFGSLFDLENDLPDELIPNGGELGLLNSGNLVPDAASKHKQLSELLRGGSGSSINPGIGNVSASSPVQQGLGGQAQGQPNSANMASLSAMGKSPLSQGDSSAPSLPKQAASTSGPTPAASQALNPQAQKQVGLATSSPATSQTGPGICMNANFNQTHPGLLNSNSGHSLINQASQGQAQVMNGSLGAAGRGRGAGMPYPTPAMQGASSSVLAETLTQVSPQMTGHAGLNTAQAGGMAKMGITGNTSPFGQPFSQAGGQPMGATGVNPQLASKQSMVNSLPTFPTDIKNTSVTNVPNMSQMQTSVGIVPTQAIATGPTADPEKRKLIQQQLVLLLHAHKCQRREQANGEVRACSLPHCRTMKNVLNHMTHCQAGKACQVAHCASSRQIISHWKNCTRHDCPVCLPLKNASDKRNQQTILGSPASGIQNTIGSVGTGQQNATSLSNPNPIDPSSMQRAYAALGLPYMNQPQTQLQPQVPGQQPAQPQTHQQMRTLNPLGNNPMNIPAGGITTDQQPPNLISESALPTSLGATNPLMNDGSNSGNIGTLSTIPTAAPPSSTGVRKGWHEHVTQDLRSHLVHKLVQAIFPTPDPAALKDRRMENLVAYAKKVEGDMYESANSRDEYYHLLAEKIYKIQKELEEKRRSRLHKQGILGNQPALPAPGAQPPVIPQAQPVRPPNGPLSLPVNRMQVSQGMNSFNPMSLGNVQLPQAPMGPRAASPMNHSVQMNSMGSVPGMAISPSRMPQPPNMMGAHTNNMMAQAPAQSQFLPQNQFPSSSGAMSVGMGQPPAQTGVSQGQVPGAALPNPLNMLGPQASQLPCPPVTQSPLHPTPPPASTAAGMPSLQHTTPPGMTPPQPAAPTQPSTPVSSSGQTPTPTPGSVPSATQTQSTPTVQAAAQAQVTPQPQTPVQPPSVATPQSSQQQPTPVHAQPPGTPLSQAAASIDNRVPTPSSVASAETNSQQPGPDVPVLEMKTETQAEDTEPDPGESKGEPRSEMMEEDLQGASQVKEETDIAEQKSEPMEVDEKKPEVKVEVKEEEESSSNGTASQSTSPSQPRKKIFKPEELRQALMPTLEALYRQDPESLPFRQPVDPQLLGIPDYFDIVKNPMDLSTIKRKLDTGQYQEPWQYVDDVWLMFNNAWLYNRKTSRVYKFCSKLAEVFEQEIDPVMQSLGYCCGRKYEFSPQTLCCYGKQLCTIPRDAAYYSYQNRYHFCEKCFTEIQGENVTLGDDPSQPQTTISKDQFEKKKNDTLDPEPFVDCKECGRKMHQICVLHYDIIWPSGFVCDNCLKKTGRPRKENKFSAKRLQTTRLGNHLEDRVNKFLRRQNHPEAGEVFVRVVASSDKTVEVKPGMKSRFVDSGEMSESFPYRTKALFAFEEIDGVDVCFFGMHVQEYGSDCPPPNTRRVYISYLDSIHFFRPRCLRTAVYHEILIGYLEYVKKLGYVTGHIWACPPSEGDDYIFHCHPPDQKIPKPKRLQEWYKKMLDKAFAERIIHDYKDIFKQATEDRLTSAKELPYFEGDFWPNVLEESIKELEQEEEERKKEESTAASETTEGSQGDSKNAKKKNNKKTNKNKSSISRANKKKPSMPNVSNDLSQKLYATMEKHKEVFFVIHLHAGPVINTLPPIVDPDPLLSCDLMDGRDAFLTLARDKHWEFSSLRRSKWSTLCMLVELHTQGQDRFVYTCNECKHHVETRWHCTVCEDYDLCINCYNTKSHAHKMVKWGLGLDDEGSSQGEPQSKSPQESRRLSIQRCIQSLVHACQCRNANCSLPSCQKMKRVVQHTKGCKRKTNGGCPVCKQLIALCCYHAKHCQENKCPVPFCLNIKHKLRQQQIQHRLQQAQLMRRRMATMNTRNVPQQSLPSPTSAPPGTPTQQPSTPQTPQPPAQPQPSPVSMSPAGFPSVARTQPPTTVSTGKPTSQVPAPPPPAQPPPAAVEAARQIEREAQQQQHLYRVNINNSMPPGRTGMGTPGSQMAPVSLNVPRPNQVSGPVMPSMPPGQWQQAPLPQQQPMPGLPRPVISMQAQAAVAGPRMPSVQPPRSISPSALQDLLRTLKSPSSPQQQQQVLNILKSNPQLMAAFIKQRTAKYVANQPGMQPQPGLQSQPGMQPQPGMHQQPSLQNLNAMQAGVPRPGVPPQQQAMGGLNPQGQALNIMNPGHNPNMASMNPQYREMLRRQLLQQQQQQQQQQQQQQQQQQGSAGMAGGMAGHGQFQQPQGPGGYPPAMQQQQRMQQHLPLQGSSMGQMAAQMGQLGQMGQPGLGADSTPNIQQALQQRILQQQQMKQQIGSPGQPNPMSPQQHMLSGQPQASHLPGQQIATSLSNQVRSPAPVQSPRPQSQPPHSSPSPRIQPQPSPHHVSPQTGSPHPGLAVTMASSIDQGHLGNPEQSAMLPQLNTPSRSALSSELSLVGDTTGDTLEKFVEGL

inhibition [9]: Active
Structure (SMILES): CNC(=O)Nc1ccc2c(c1)CCS21OC(=O)N(CC(=O)N(Cc2ccc(F)cc2)[C@@H](C)C(F)(F)F)C1=O (stereo not given in full)
Activity (Mus musculus [1]): Active | inhibition (Adipocyte [2]): Active | inhibition (Adipocyte [3]): Active | inhibition (Mus musculus [4]): Active | Activity (Mus musculus [5]): inactive | inhibition (Mus musculus [6]): Active | inhibition (Mus musculus [7]): Active | inhibition (Hepatocyte [8]): Active | inhibition (Mus musculus [10]): Active | inhibition (Adipocyte [11]): Active | inhibition (Hepatocyte [12]): Active | Activity (Mus musculus [13]): inactive | inhibition (Hepatocyte [14]): Active | Activity (Mus musculus [15]): Active
